Source: ChEMBL document CHEMBL1141219, “Chemoenzymatic synthesis of a series of 4-substituted glutamate analogues and pharmacological characterization at human glutamate transporters subtypes 1-3” (J Med Chem, 2005)

Legend:
Type in all cases: functional, cell-based
[1] = molecular target: T1, Excitatory amino acid transporter 3 (Homo sapiens) (UniProt P43005); assay: Binding affinity to human EAAT3 expressed in HEK293 cells in FMP (FLPR) assay
T1 sequence (whole entry): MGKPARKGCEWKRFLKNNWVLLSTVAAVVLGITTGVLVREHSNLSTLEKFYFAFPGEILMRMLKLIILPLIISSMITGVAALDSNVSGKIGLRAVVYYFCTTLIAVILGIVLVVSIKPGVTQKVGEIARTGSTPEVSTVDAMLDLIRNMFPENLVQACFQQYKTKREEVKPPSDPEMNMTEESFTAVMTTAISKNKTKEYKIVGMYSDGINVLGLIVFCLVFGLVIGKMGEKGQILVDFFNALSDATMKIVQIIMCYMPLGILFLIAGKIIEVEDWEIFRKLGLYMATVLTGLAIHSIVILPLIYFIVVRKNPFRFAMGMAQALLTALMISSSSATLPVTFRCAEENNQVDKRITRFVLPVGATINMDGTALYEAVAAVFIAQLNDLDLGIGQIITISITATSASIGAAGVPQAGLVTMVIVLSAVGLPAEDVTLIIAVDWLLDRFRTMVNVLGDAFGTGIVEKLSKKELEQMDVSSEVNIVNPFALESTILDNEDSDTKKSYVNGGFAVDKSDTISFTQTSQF
Summary of the method: (§1)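 HEK293 cells stably expressing the human transporter, seeded on poly-D-lysine plates in DMEM with 10% dialyzed FBS and G-418 for 16–24 h. Cells washed in Krebs buffer (pH 7.4), then loaded with FMP dye for 30 min at 37 °C. Read at room temperature, excitation 530 nm and emission 560 nm, for up to 1 min after substrate addition. Non-substrate inhibitors were preincubated and tested against 30 μM Glu. Seven-concentration curves from maximal responses, duplicate, at least three times.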

[2] = molecular target: Excitatory amino acid transporter 1 (Homo sapiens) (UniProt P43003); assay: Binding affinity to human EAAT1 expressed in HEK293 cells in FMP (FLPR) assay; summary of the method: as §1
Sequence of Excitatory amino acid transporter 1 (Homo sapiens) (P43003 whole entry): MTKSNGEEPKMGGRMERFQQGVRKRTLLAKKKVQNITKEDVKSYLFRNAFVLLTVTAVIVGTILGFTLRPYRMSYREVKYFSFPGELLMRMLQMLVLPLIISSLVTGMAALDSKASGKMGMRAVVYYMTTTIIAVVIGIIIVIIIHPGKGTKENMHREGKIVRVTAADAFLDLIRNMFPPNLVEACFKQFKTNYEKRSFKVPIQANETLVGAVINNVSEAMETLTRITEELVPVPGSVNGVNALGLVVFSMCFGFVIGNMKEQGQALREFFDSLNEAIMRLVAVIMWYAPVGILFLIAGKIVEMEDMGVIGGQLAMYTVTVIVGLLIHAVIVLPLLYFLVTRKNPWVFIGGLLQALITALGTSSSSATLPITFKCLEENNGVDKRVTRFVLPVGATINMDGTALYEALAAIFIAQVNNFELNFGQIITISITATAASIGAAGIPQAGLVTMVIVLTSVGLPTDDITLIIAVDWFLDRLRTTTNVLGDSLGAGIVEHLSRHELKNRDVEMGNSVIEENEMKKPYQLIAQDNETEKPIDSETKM

[3] = molecular target: Excitatory amino acid transporter 2 (Homo sapiens) (UniProt P43004); assay: Binding affinity to human EAAT2 expressed in HEK293 cells in FMP (FLPR) assay; summary of the method: as §1
Sequence of Excitatory amino acid transporter 2 (Homo sapiens) (P43004 whole entry): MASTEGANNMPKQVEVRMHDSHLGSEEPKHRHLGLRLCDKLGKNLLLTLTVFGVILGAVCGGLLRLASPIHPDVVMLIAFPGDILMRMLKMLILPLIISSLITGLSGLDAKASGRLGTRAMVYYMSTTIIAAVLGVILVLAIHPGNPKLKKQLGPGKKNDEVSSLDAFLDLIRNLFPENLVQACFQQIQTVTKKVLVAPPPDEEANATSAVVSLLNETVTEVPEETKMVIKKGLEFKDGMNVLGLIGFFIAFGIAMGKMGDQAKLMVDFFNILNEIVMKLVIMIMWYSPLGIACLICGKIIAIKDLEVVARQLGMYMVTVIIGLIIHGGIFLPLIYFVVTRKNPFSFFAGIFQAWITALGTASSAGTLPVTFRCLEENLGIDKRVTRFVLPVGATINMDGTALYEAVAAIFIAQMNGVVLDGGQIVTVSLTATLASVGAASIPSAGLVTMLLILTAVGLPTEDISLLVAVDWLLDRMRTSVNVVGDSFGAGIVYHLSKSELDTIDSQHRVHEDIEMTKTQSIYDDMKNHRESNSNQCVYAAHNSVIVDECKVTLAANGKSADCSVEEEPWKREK

## N[C@@H](CCC(=O)O)C(=O)O
[1]
  pKm: 4.61
[2]
  pKm: 5.04
[3]
  pKm: 4.69

## N[C@@H](C[C@H](O)C(=O)O)C(=O)O
[1]
  pKm: 4.16
[2]
  pKm: 4.06
[3]
  pKm: 4.21

## C[C@H](C[C@H](N)C(=O)O)C(=O)O
[2]
  pKm: 4.92

## N[C@@H](C[C@@H](O)C(=O)O)C(=O)O
[1]
  pKm: 3
[2]
  pKm: 3
[3]
  pKm: 3
